Compound activity deposited in PubChem BioAssay by The Scripps Research Institute Molecular Screening Center.
In the library only some 2.7% were active in any assay of this set; here they are far more common.
OXTR potentiate = human OXTR potentiation. P30559. activation, % at 3 µM. CHO-OTR cells, Fluo-8 calcium fluorescence, potentiator mode; 0% = oxytocin EC15, 100% = EC100. 0.061% of 320,000 active;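 active means activation above that plate's cutoff, the mean activation of tested compounds plus 3 SD, cut at about 6.6% in these data, passing the limit was not always enough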;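 further: 100% uses oxytocin at 75 nM as the full agonist control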
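Assay system: CHO-OTR cells, human receptor / Also added: oxytocin at about EC15, sub-maximal agonist stimulus / Dosing: single dose, 3.0 µM nominal final compound concentration / Incubation: 6 min pre-incubation, 100 s read / Technique: Fluo-8 calcium dye fluorescence / Read-out: % activation vs EC15 and EC100 oxytocin / Benchmarks: EC15 oxytocin low, 75 nM oxytocin high / Replicates: singlicate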
OX1R antag-1 = blocks the human orexin 1 receptor. O43613. OX1R-expressing cells, FRET antagonist read-out. inhibition, % at 6.6 µM. 1.8% of 330,000 active; in the data active means inhibition mostly above about 38%, no sharp cut-off; inactive means mostly below about 40%;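 further: 0% = agonist challenge alone and 100% = reference antagonist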
V1aR counter = activates human V1a receptor in oxytocin agonist counter-screen; P37288; CHO-V1R cells, Fluo-8 calcium fluorescence, agonist mode; 0% DMSO, 100% 3 nM vasopressin; activation, % at 3 µM; 0.25% of 320,000 active;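 active means activation above the mean activation of all tested compounds plus 3 SD, per screening run, cut at about 20% in these data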;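 further: signal is peak over basal fluorescence ratio across a 100 second FLIPR read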
Target sequence (P37288 whole entry, looked up): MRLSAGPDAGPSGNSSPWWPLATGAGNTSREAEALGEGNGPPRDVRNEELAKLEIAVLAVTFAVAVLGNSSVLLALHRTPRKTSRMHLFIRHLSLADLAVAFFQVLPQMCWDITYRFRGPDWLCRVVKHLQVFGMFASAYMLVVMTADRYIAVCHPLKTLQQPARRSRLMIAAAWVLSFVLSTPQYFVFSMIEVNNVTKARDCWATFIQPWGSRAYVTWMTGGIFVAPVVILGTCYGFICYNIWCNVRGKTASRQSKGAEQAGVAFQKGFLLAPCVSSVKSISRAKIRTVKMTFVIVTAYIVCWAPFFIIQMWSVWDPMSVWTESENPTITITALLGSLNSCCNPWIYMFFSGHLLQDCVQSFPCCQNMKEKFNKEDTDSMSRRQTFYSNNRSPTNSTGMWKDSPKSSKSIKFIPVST
CHO parental Ca = counter-screen: ATP calcium response change in parental CHO cells; inhibition, % at 5.6 µM; 0.63% of 330,000 active; AID 463079; parental CHO-K1, ATP-induced calcium, Fluo-8 fluorescence;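 active means inhibition above that plate's mean sample inhibition plus 3 SD, cut at about 26% in these data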;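 further: 0% = ATP-challenged DMSO wells and 100% = DMSO wells without ATP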
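Assay system: parental CHO cells; Read-out basis: percent inhibition of ATP-evoked calcium rise, normalized to controls; Benchmarks: ATP and no-ATP DMSO wells; Compound dosing: single nominal dose of 5.6 µM per compound; Signal: Fluo-8 calcium dye fluorescence; Also added: ATP as calcium-mobilizing challenge; Repeats: singlicate.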
OX1R antag-2 = antagonists of human orexin 1 receptor; O43613; CHO/OX1R cells, Fluo-8 calcium fluorescence, orexin A; inhibition, % at 5 µM; 0.43% of 330,000 active; AID 434989;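 active means inhibition above its plate's threshold, mean inhibition of all tested compounds on the plate plus 3 SD, cut at about 37% in these data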;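 further: 0% = orexin A challenge wells and 100% = SB-334867-A antagonist wells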
OXTR ag = activates the human oxytocin receptor; CHO-OTR cells, Fluo-8 calcium fluorescence; normalized: DMSO 0%, oxytocin 100%; activation, % at 3 µM; 0.32% of 320,000 active; AID 2435;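 active means activation above the mean of all tested compounds plus 3 SD, cutoff set per screening run, cut at about 20% in these data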;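 further: peak over basal fluorescence ratio from a 100 s FLIPR kinetic read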
Active calls of the source: *; ! = repeats disagree.

SMILES	OXTR potentiate	OX1R antag-1	V1aR counter	CHO parental Ca	OX1R antag-2	OXTR ag
COc1ccccc1CNS(=O)(=O)c1ccc(-c2cc(C)no2)cc1	-15	66*	10	-5	12	7
NC(=O)c1c(-c2ccc(Cl)cc2Cl)csc1NC(=O)Cc1ccccc1	-10	58*	3	56*	9	10
CSc1ccc(Cn2nnc(C(=O)NCc3ccccc3)c2N)cc1	-26	2	36*	5	25	36*
COc1ccc(S(=O)(=O)N2CCOc3ccccc32)cc1	-16	-4	0	-1	-9	-1
O=C1/C(=C/c2cccc(Br)c2)SC(=S)N1CCC(=O)N(CCO)c1ccccc1	-21	0	1	39*	-19	-1
CCN(C(=O)CN1C(=O)c2ccc([N+](=O)[O-])cc2C1=O)C1CCCCC1	-1	56*	1	-4	-12	-1
COCCNC(=O)c1cc2c(=O)n3cccc(C)c3nc2n(Cc2ccncc2)c1=N	0	49*	-1	-9	-21	-1
COc1ccc(CCNC(=S)N2CCN(S(=O)(=O)c3ccc(C)cc3)CC2)cc1	-14	16	1	12	-13	3
O=C(CN1C2CCCC1CC(NC(=O)c1ccccc1)C2)Nc1ccccc1 (centres undefined)	-13	19	0	-23	-26	0
CCCCNC(=S)Nc1ccc(C(F)(F)F)cc1	-12	65	4	71*	29	10
COc1ccccc1N1C(=O)C2C(C(=O)c3ccccc3)=NN(c3ccccc3OC)C2C1=O (centres undefined)	-14	10	2	-10	-16	2
O=C(Nc1ccc(S(=O)(=O)Nc2ncccn2)cc1)C(F)(F)F	-6	13	1	-1	8	0
O=C(CN1C(=O)c2ccc([N+](=O)[O-])cc2C1=O)NCc1ccc(C(=O)O)cc1	-4	62*	1	0	-12	1
CN(C)/C=C1/C(=O)N(c2ccc([N+](=O)[O-])cc2)N=C1c1ccccc1	-9	13	0	-3	3	0
COc1ccc(NC(=O)CSc2nncn2C)c([N+](=O)[O-])c1	-1	38*	0	-9	3	-1
Cc1[nH]c2ccccc2c1C(=O)CSc1nccc(=O)[nH]1	5	18	-1	-5	-8	1
CNC(=O)/C(=C\c1ccc([N+](=O)[O-])cc1)NC(C)=O	4	73*	2	-6	-5	1
CC1(c2ccccc2)NC(=O)N(CC(=O)NCC2CCCO2)C1=O (centres undefined)	3	6	0	-1	-14	-1
COc1ccc(NC(=O)CN(C)C(=O)CSCC(=O)Nc2ccc(C)cc2)cc1	-6	13	-1	-13	-17	-2
Cc1nnsc1Sc1ccccc1	-16	25	-1	-16	-15	0
O=C(C#Cc1ccccc1)c1ccco1	-3	23	-1	16	25	1
COC(=O)c1ccc(N2CCC(c3cc(-c4ccc(OC)cc4)n[nH]3)CC2)c([N+](=O)[O-])c1	-2	27	3	-1	-13	1
CCOc1cccc(-c2c(C(=O)N/N=C/c3ccsc3)nnn2-c2nonc2N)c1	-7	3	24*	-13	-19	25*
COc1ccc(CCNC(=O)Cc2ccc([N+](=O)[O-])cc2)cc1OC	-6	5	2	-12	-10	1
Cc1cc2ccccn2c1C(=O)c1ccccc1F	-4	22	-1	-4	-19	-2
SMILES	OXTR potentiate	OX1R antag-1	V1aR counter	CHO parental Ca	OX1R antag-2	OXTR ag
Cn1cc([N+](=O)[O-])c(C(=O)Nc2nc(-c3ccc(Cl)cc3)cs2)n1	-19	18	36*	56*	40*	32*
CC1CCN(c2c(NCC3CCC(C(=O)NCCCc4ccccc4)CC3)c(=O)c2=O)CC1 (centres undefined)	1	0	1	-13	-17	-1
CCn1c(SC(C)C(=O)Nc2ccc3c(c2)OCCO3)nnc1C1CC1 (centres undefined)	-2	8	1	-10	-14	0
CCOc1ccc(-c2c(C(=O)N/N=C/c3ccc(OC(C)C)cc3)nnn2-c2nonc2N)cc1	8	56	23*	-19	-29	21*
O=C(C1CCCN(S(=O)(=O)c2cccc3cccnc23)C1)N1CCc2ccccc21 (centres undefined)	-5	70*	2	2	10	-1
c1ccc(Nc2ncnc3sccc23)cc1	-2	13	0	6	-7	1
Cn1c(=O)[nH]c(=O)c2c1nc(N/N=C/C(Br)=C/c1ccccc1)n2CCO	-4	17	0	5	-14	0
O=C(Nc1ccccc1C(=O)OCC(=O)c1c[nH]c2ccccc12)c1ccco1	-12	50*	0	-1	12	2
Cc1cc(NC(=O)/C=C/c2ccccc2Cl)no1	-3	7	1	8	0	0
COc1cccc(/C=N/NC(=O)c2cc3c(OC)cccc3[nH]2)c1O	-1	29	1	-2	-15	1
COc1ccc(-c2noc(-c3cccs3)n2)cc1OC	2	25	0	-17	-27	-1
COc1ccc(S(=O)(=O)Nc2ccccc2C(=O)Nc2nc(-c3ccc(F)cc3)cs2)cc1OC	-16	67*	11	26	39	16
S=C(NCc1ccc2c(c1)OCO2)Nc1ccc2nsnc2c1	-28	40	17	32	53*	15
CN(CC(=O)Nc1ccc2c(c1)CCC2)CC(=O)Nc1ccccc1Br	-1	40*	0	-15	-6	-1
CC(C)c1nc(SCC(=O)NC2CCCC2)c2c(=O)n(C)c(=O)n(C)c2n1	-6	5	0	16	-2	0
